# Test results as given in ChEMBL document CHEMBL4387708, “Enhancement of Benzothiazoles as Pteridine Reductase-1 Inhibitors for the Treatment of Trypanosomatidic Infections” (J Med Chem, 2019).
# Tested on: not listed separately
# Assay: Cytotoxicity against human U2OS cells assessed as reduction in cell number
# Format: cell-based
# Details: not given
row,Compound,GI50 [µM]
1,COC(=O)C1CCN(C(=O)c2ccc(CNC(=O)c3ccc4nc(N)sc4c3)cc2)CC1,> 25
2,COc1ccc2nc(N)sc2c1,> 25
3,COc1cc(CNC(=O)c2ccc3nc(N)sc3c2)cc(OC)c1OC,> 25
4,Nc1nc2ccc(S(=O)(=O)Cc3ccc(Cl)c(Cl)c3)cc2s1,> 25
5,Nc1nc2ccc(S(=O)(=O)Cc3ccccc3)cc2s1,> 25

# Molecular target: Cytochrome P450 2C9 (Homo sapiens, UniProt P11712)
# Sequence (P11712 whole entry): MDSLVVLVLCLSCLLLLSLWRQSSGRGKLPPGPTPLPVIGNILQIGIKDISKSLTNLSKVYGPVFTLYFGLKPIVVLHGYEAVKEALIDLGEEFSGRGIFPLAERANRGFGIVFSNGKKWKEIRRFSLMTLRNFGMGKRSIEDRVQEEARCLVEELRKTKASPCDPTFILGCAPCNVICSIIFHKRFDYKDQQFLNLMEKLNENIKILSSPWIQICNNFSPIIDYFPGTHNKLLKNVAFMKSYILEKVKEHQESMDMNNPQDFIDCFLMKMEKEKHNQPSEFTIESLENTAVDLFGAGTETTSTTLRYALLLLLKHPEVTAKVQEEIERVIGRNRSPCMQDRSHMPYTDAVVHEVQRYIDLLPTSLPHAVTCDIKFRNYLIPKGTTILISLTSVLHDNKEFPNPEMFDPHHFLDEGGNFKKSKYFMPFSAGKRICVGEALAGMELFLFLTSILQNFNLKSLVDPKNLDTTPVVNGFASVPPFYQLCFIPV
# Assay: Inhibition of human CYP2C9 expressed in baculovirus infected insect cells using beetle D-luciferin as substrate preincubated for 30 mins followed by NADPH addition and measured after 30 mins by CYP450-Glo assay
# Details: not given
row,Compound,IC50 [µM]
1,COC(=O)C1CCN(C(=O)c2ccc(CNC(=O)c3ccc4nc(N)sc4c3)cc2)CC1,> 25
2,COc1ccc2nc(N)sc2c1,> 25
3,COc1cc(CNC(=O)c2ccc3nc(N)sc3c2)cc(OC)c1OC,> 25
4,Nc1nc2ccc(S(=O)(=O)Cc3ccc(Cl)c(Cl)c3)cc2s1,> 25
5,Nc1nc2ccc(S(=O)(=O)Cc3ccccc3)cc2s1,> 25

# Tested on: Leishmania infantum
# Assay: Growth inhibition of luciferase expressing Leishmania infantum axenic amastigotes infected in human THP1 cells at 10 uM measured after 72 hrs by steady-glo luminescence assay relative to control
# Format: organism-based
# Details: Leishmania infantum, THP-1, 72 h; read-out: GI
row,Compound,inhibition at 10 µM [%]
1,Nc1nc2ccc(S(=O)(=O)Cc3ccc(Cl)c(Cl)c3)cc2s1,21

# Same assay, conditions: leishmania infantum, 72 h, 10 µM
row,Compound,growth inhibition (GI)
1,COC(=O)C1CCN(C(=O)c2ccc(CNC(=O)c3ccc4nc(N)sc4c3)cc2)CC1,Non-Toxic
2,COc1ccc2nc(N)sc2c1,Non-Toxic
3,COc1cc(CNC(=O)c2ccc3nc(N)sc3c2)cc(OC)c1OC,Non-Toxic
4,Nc1nc2ccc(S(=O)(=O)Cc3ccccc3)cc2s1,Non-Toxic

# Molecular target: Cytochrome P450 2D6 (Homo sapiens, UniProt P10635)
# Sequence (P10635 whole entry): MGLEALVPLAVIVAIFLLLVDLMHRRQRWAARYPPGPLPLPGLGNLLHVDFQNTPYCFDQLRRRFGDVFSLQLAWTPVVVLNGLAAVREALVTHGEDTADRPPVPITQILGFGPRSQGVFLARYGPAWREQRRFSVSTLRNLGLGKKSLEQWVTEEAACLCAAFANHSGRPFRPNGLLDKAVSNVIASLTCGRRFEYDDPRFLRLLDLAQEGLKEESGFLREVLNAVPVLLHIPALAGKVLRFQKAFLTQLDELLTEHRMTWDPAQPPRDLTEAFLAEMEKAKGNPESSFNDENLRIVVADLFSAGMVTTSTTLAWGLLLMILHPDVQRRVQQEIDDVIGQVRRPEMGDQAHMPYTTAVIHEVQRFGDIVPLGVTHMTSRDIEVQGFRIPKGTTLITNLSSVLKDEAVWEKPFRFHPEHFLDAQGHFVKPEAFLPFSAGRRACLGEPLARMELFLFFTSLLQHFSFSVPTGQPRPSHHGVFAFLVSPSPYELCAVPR
# Assay: Inhibition of human CYP2D6 expressed in baculovirus infected insect cells using beetle D-luciferin as substrate preincubated for 30 mins followed by NADPH addition and measured after 30 mins by CYP450-Glo assay
# Details: not given
row,Compound,IC50 [µM]
1,COC(=O)C1CCN(C(=O)c2ccc(CNC(=O)c3ccc4nc(N)sc4c3)cc2)CC1,> 25
2,COc1ccc2nc(N)sc2c1,< 10
3,COc1cc(CNC(=O)c2ccc3nc(N)sc3c2)cc(OC)c1OC,> 25
4,Nc1nc2ccc(S(=O)(=O)Cc3ccc(Cl)c(Cl)c3)cc2s1,< 10
5,Nc1nc2ccc(S(=O)(=O)Cc3ccccc3)cc2s1,10 to 25

# Molecular target: not listed separately
# Assay: Inhibition of N-terminal His-tagged Trypanosoma brucei pteridine reductase 1 using di-hydrobiopterine as substrate measured at 1 min interval for 50 mins in presence of NADPH
# Details: not given
# Procedure, shortened: (§1)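 Photometric PTR1 assay with NADPH and dihydrobiopterin substrate. H₄B formation is coupled non-enzymatically to cytochrome c reduction, read as signal increase at 550 nm.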
row,Compound,IC50 [µM]
1,COC(=O)C1CCN(C(=O)c2ccc(CNC(=O)c3ccc4nc(N)sc4c3)cc2)CC1,21.8
2,Nc1nc2ccc(S(=O)(=O)Cc3ccccc3)cc2s1,57.6

# Tested on: not listed separately
# Assay: Selectivity ratio of IC50 for Leishmania major pteridine reductase 1 to IC50 for N-terminal His-tagged Trypanosoma brucei pteridine reductase 1
# Details: not given
row,Compound,Ratio IC50
1,COC(=O)C1CCN(C(=O)c2ccc(CNC(=O)c3ccc4nc(N)sc4c3)cc2)CC1,2 to 100
2,COc1ccc2nc(N)sc2c1,2 to 100
3,COc1cc(CNC(=O)c2ccc3nc(N)sc3c2)cc(OC)c1OC,2 to 100
4,Nc1nc2ccc(S(=O)(=O)Cc3ccc(Cl)c(Cl)c3)cc2s1,2 to 100
5,Nc1nc2ccc(S(=O)(=O)Cc3ccccc3)cc2s1,2 to 100

# Molecular target: T1, Pteridine reductase 1 (Leishmania major) (UniProt Q01782)
# T1 sequence (whole entry): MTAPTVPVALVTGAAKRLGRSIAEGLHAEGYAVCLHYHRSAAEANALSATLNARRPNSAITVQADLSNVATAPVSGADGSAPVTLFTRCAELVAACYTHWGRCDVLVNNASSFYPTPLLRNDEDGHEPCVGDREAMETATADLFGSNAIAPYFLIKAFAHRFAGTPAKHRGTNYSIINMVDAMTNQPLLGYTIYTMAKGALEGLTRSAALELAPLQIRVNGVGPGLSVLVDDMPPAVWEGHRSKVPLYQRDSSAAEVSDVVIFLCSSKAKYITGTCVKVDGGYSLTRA
# Assay: Inhibition of Leishmania major pteridine reductase 1 at 50 uM using di-hydrobiopterine as substrate in presence of NADPH relative to control
# Details: not given
# Procedure, shortened: as §1
row,Compound,inhibition [%]
1,COC(=O)C1CCN(C(=O)c2ccc(CNC(=O)c3ccc4nc(N)sc4c3)cc2)CC1,1.97
2,COc1ccc2nc(N)sc2c1,15.2
3,COc1cc(CNC(=O)c2ccc3nc(N)sc3c2)cc(OC)c1OC,67.1
4,Nc1nc2ccc(S(=O)(=O)Cc3ccc(Cl)c(Cl)c3)cc2s1,26.9
5,Nc1nc2ccc(S(=O)(=O)Cc3ccccc3)cc2s1,27.1

# Tested on: not listed separately
# Assay: Cytotoxicity against human A549 cells after 48 hrs by Celltiter-glo assay
# Format: cell-based
# Details: not given
row,Compound,GI50 at 48 h [µM]
1,COC(=O)C1CCN(C(=O)c2ccc(CNC(=O)c3ccc4nc(N)sc4c3)cc2)CC1,> 25
2,COc1ccc2nc(N)sc2c1,< 10
3,COc1cc(CNC(=O)c2ccc3nc(N)sc3c2)cc(OC)c1OC,> 25
4,Nc1nc2ccc(S(=O)(=O)Cc3ccc(Cl)c(Cl)c3)cc2s1,10 to 25
5,Nc1nc2ccc(S(=O)(=O)Cc3ccccc3)cc2s1,> 25

# Tested on: not listed separately
# Assay: Cytotoxicity against human THP1 cells after 72 hrs by MTT assay
# Format: cell-based, THP-1
# Details: read-out: NOAEL
row,Compound,MNTC at 72 h [µM]
1,COC(=O)C1CCN(C(=O)c2ccc(CNC(=O)c3ccc4nc(N)sc4c3)cc2)CC1,> 25
2,COc1ccc2nc(N)sc2c1,> 25
3,COc1cc(CNC(=O)c2ccc3nc(N)sc3c2)cc(OC)c1OC,> 25
4,Nc1nc2ccc(S(=O)(=O)Cc3ccc(Cl)c(Cl)c3)cc2s1,10 to 25
5,Nc1nc2ccc(S(=O)(=O)Cc3ccccc3)cc2s1,> 25

# Molecular target: Voltage-gated inwardly rectifying potassium channel KCNH2 (Homo sapiens, UniProt Q12809)
# Sequence (Q12809 whole entry): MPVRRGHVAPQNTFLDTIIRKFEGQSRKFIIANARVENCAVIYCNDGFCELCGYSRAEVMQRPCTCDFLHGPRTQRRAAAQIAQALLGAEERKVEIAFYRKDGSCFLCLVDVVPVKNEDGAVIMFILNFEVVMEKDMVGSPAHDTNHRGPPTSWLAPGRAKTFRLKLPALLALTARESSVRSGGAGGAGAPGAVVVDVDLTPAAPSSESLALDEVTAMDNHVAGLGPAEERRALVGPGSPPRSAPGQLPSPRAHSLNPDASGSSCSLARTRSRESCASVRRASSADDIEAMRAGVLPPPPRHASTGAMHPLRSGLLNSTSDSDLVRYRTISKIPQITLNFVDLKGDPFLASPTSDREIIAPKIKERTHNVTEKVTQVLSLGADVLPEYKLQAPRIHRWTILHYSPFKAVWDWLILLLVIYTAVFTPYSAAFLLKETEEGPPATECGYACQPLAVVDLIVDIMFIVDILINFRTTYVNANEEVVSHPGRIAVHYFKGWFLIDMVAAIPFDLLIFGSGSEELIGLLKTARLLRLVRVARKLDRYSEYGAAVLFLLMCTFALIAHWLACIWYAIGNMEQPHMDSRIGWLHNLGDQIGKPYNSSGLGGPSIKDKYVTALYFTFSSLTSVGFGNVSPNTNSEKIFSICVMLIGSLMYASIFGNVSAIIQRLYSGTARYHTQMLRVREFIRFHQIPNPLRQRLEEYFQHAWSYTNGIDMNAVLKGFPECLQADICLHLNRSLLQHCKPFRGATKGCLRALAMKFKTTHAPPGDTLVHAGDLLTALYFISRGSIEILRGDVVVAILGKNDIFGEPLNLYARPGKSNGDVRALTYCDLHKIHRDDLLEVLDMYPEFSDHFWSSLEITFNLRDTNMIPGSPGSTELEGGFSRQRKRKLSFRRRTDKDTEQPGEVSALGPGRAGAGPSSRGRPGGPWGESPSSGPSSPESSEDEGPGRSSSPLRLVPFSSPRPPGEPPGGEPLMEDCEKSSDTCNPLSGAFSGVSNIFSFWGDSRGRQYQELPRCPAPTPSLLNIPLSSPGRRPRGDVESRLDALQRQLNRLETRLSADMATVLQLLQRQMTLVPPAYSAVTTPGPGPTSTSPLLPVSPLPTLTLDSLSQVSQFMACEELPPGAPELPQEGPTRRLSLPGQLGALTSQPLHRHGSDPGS
# Assay: Displacement of Tracer Red from human ERG by fluorescence polarization assay
# Details: not given
row,Compound,IC50 [µM]
1,COC(=O)C1CCN(C(=O)c2ccc(CNC(=O)c3ccc4nc(N)sc4c3)cc2)CC1,< 10
2,COc1ccc2nc(N)sc2c1,< 10
3,COc1cc(CNC(=O)c2ccc3nc(N)sc3c2)cc(OC)c1OC,> 25
4,Nc1nc2ccc(S(=O)(=O)Cc3ccc(Cl)c(Cl)c3)cc2s1,> 25
5,Nc1nc2ccc(S(=O)(=O)Cc3ccccc3)cc2s1,> 25

# Tested on: Trypanosoma brucei
# Assay: Inhibition of N-terminal His-tagged Trypanosoma brucei pteridine reductase 1 at 50 uM using di-hydrobiopterine as substrate measured at 1 min interval for 50 mins in presence of NADPH relative to control
# Details: not given
# Procedure, shortened: as §1
row,Compound,inhibition [%]
1,COC(=O)C1CCN(C(=O)c2ccc(CNC(=O)c3ccc4nc(N)sc4c3)cc2)CC1,> 60
2,COc1ccc2nc(N)sc2c1,29.9
3,COc1cc(CNC(=O)c2ccc3nc(N)sc3c2)cc(OC)c1OC,30.8
4,Nc1nc2ccc(S(=O)(=O)Cc3ccc(Cl)c(Cl)c3)cc2s1,16.7
5,Nc1nc2ccc(S(=O)(=O)Cc3ccccc3)cc2s1,> 60

# Tested on: Trypanosoma cruzi
# Assay: Growth inhibition of trypomastigote form of Trypanosoma cruzi Y infected in human U2OS cells at 50 uM measured after 72 hrs by DRAQ5 DNA dye based confocal microscopic analysis relative to control
# Format: organism-based
# Details: Trypanosoma cruzi, Y, U2OS, read-out: GI
row,Compound,inhibition at 50 µM [%]
1,COc1ccc2nc(N)sc2c1,32.9
2,COc1cc(CNC(=O)c2ccc3nc(N)sc3c2)cc(OC)c1OC,19.8
3,Nc1nc2ccc(S(=O)(=O)Cc3ccc(Cl)c(Cl)c3)cc2s1,32.8

# Same assay, conditions: trypanosoma cruzi, 50 µM
row,Compound,growth inhibition (GI)
1,COC(=O)C1CCN(C(=O)c2ccc(CNC(=O)c3ccc4nc(N)sc4c3)cc2)CC1,Non-Toxic
2,Nc1nc2ccc(S(=O)(=O)Cc3ccccc3)cc2s1,Non-Toxic

# Molecular target: Cytochrome P450 3A4 (Homo sapiens, UniProt P08684)
# Sequence (P08684 whole entry): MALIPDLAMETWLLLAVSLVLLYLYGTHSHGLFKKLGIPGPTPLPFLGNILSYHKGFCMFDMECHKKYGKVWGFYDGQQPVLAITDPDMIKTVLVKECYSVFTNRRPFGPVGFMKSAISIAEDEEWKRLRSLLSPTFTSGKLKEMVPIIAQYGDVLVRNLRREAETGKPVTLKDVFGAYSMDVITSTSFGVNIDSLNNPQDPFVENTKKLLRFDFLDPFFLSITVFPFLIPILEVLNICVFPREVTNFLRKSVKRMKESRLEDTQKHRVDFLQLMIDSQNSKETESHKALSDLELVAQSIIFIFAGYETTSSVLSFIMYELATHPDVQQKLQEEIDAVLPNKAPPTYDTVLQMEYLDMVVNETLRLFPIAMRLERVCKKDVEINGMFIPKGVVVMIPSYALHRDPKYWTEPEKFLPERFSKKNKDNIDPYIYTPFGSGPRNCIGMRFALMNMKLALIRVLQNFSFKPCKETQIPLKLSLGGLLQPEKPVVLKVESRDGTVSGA
# Assay: Inhibition of human CYP3A4 expressed in baculovirus infected insect cells using beetle D-luciferin as substrate preincubated for 30 mins followed by NADPH addition and measured after 30 mins by CYP450-Glo assay
# Details: not given
row,Compound,IC50 [µM]
1,COC(=O)C1CCN(C(=O)c2ccc(CNC(=O)c3ccc4nc(N)sc4c3)cc2)CC1,> 25
2,COc1ccc2nc(N)sc2c1,10 to 25
3,COc1cc(CNC(=O)c2ccc3nc(N)sc3c2)cc(OC)c1OC,> 25
4,Nc1nc2ccc(S(=O)(=O)Cc3ccc(Cl)c(Cl)c3)cc2s1,10 to 25
5,Nc1nc2ccc(S(=O)(=O)Cc3ccccc3)cc2s1,> 25

# Molecular target: T2, Cytochrome P450 1A2 (Homo sapiens, UniProt P05177)
# T2 sequence (P05177 whole entry): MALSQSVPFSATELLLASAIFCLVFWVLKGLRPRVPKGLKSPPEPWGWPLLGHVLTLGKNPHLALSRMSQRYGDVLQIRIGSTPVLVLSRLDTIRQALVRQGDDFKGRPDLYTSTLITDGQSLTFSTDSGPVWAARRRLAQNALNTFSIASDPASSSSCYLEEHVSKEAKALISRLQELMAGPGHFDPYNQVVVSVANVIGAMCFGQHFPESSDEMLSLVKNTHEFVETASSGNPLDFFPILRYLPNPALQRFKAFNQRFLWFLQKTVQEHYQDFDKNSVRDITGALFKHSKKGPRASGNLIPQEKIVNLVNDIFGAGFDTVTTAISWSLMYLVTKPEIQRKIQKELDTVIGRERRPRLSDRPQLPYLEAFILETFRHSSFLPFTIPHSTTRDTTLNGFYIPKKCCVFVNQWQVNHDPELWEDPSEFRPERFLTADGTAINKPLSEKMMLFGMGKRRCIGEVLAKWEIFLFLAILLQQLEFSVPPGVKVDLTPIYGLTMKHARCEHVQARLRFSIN
# Assay: Inhibition of human CYP1A2 expressed in baculovirus infected insect cells using beetle D-luciferin as substrate preincubated for 30 mins followed by NADPH addition and measured after 30 mins by CYP450-Glo assay
# Details: not given
row,Compound,IC50 [µM]
1,COC(=O)C1CCN(C(=O)c2ccc(CNC(=O)c3ccc4nc(N)sc4c3)cc2)CC1,> 25
2,COc1ccc2nc(N)sc2c1,10 to 25
3,COc1cc(CNC(=O)c2ccc3nc(N)sc3c2)cc(OC)c1OC,> 25
4,Nc1nc2ccc(S(=O)(=O)Cc3ccc(Cl)c(Cl)c3)cc2s1,> 25
5,Nc1nc2ccc(S(=O)(=O)Cc3ccccc3)cc2s1,> 25

# Molecular target: Cytochrome P450 2C19 (Homo sapiens, UniProt P33261)
# Sequence (P33261 whole entry): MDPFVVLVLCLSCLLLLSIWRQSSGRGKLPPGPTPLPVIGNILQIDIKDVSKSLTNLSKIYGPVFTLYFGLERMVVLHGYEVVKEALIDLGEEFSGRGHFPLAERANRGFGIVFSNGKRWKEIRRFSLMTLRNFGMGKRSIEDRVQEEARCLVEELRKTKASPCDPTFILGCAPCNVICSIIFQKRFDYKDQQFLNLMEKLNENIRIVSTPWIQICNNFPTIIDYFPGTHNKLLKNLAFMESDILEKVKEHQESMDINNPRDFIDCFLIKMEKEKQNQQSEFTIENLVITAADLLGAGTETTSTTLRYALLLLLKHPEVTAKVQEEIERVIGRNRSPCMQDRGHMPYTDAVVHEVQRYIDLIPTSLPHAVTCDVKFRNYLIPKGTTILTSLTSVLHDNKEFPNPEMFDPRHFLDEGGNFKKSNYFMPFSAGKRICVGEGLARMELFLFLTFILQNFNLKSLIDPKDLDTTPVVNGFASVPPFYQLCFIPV
# Assay: Inhibition of human CYP2C19 expressed in baculovirus infected insect cells using beetle D-luciferin as substrate preincubated for 30 mins followed by NADPH addition and measured after 30 mins by CYP450-Glo assay
# Details: not given
row,Compound,IC50 [µM]
1,COC(=O)C1CCN(C(=O)c2ccc(CNC(=O)c3ccc4nc(N)sc4c3)cc2)CC1,> 25
2,COc1ccc2nc(N)sc2c1,10 to 25
3,COc1cc(CNC(=O)c2ccc3nc(N)sc3c2)cc(OC)c1OC,> 25
4,Nc1nc2ccc(S(=O)(=O)Cc3ccc(Cl)c(Cl)c3)cc2s1,< 10
5,Nc1nc2ccc(S(=O)(=O)Cc3ccccc3)cc2s1,> 25

# Tested on: Trypanosoma brucei
# Assay: Growth inhibition of Trypanosoma brucei bloodstream forms at 10 uM measured after 72 hrs by resazurin-based fluorescence assay relative to control
# Format: organism-based
# Details: Trypanosoma brucei, read-out: GI
row,Compound,inhibition at 10 µM [%]
1,COC(=O)C1CCN(C(=O)c2ccc(CNC(=O)c3ccc4nc(N)sc4c3)cc2)CC1,24
2,COc1ccc2nc(N)sc2c1,6
3,COc1cc(CNC(=O)c2ccc3nc(N)sc3c2)cc(OC)c1OC,9
4,Nc1nc2ccc(S(=O)(=O)Cc3ccc(Cl)c(Cl)c3)cc2s1,37
5,Nc1nc2ccc(S(=O)(=O)Cc3ccccc3)cc2s1,5

# Tested on: not listed separately
# Assay: Mitochondrial toxicity in human 786-O cells measured after 6 hrs by MitoTracker Red chloromethyl-X-rosamine based assay
# Format: cell-based, 786-0
# Details: not given
row,Compound,IC50 at 6 h [µM]
1,COC(=O)C1CCN(C(=O)c2ccc(CNC(=O)c3ccc4nc(N)sc4c3)cc2)CC1,< 10
2,COc1ccc2nc(N)sc2c1,< 10
3,COc1cc(CNC(=O)c2ccc3nc(N)sc3c2)cc(OC)c1OC,> 25
4,Nc1nc2ccc(S(=O)(=O)Cc3ccc(Cl)c(Cl)c3)cc2s1,> 25
5,Nc1nc2ccc(S(=O)(=O)Cc3ccccc3)cc2s1,> 25
